Most compounds without a hit are left out; they make up all but 3.9% or so of the library.
OX1R antag-1 = blocks the human orexin 1 receptor. actives 0.43% (n = 330,000). CHO/OX1R cells, Fluo-8 calcium fluorescence, orexin A. inhibition, % at 5 µM;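 active means inhibition above its plate's threshold, mean inhibition of all tested compounds on the plate plus 3 SD, cut at about 37% in these data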;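 further: 0% = orexin A challenge wells and 100% = SB-334867-A antagonist wells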
CHO parental Ca = counter-screen for OX1R antagonists: effect in parental CHO cells; parental CHO-K1, ATP-induced calcium, Fluo-8 fluorescence; inhibition, % at 5.6 µM; actives 0.63% (n = 330,000); AID 463079;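 active means inhibition above that plate's mean sample inhibition plus 3 SD, cut at about 26% in these data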;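 further: 0% = ATP-challenged DMSO wells and 100% = DMSO wells without ATP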
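material = parental CHO cells | also added = ATP as calcium-mobilizing challenge | dosing = single point at 5.6 µM | detection = intracellular calcium via Fluo-8 no-wash fluorescent dye | read-out = % inhibition | benchmarks = low control ATP plus DMSO, high control DMSO only | repeats = one well per compound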
OX1R antag-2 = blocks the human orexin 1 receptor; actives 1.8% (n = 330,000); OX1R-expressing cells, FRET antagonist read-out; inhibition, % at 6.6 µM; O43613; AID 485270; in the data active means inhibition mostly above about 38%, no sharp cut-off; inactive means mostly below about 40%;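 further: 0% = agonist challenge alone and 100% = reference antagonist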
TAAR1 antagonist = human TAAR1 antagonism | Q96RJ0 | CHO RD-HGA16 TAAR1, Fluo-8 calcium fluorescence, antagonist | actives 1.5% (n = 360,000) | inhibition, % at 3 µM | AID 624466;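 active means inhibition above a per-plate cutoff, the mean inhibition of test compounds on that plate plus 3 SD, cut at about 49% in these data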;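 further: 0% = DMSO plus EC80 beta-PEA response and 100% = DMSO alone without agonist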
Target sequence (Q96RJ0 whole entry, looked up): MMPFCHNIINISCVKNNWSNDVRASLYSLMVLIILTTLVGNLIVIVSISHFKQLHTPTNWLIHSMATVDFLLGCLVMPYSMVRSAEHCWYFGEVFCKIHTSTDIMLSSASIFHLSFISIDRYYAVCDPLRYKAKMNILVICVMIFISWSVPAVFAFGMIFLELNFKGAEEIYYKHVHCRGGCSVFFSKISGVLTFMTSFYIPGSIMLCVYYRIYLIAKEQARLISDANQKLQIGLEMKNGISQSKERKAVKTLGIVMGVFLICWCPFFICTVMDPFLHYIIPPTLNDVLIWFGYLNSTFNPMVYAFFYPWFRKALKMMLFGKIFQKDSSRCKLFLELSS
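Test system: CHO RD-HGA16 cells bearing hTAAR1 | Reagent: β-PEA, EC80 | Compound dosing: 3 µM, single point | Schedule: Dye loading 75 min at 37 °C, then 30 min room temperature | Signal: Calcium fluorescence with Fluo-8 | Evaluation: Percent inhibition of PEA-evoked calcium signal, max/basal emission ratio | Control set: DMSO-only wells and EC80 β-PEA-stimulated wells | Repeats: Singlicate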
TAAR1 agonist = agonists of human TAAR1. CHO RD-HGA16 TAAR1, Fluo-8 calcium fluorescence; vehicle wells 0%, saturating PEA agonist 100%. activation, % at 3 µM. actives 0.99% (n = 360,000);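 active means activation above the mean activation of all test compounds in the run plus 3 SD, cut at about 38% in these data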
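System: CHO RD-HGA16 cells carrying human TAAR1 plus Gα16; Incubation: 17-24 h seeding, 75 min 37 °C dye, 30 min RT; Measured by: Fluo-8 fluorescence, 5 s baseline then 140 s kinetic read; Control set: DMSO and PEA EC100; Replication: single well for each compound.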
Starred values were filed as active, the others as inactive; nt = not tested or not shown.

SMILES | OX1R antag-1 | CHO parental Ca | OX1R antag-2 | TAAR1 antagonist | TAAR1 agonist
COC(=O)CSc1nc(-c2ccccc2)nc2ccccc12 | -10.3 | -19.2 | 74.3* | 24.4 | 6.1
Cc1ccc(C(=O)Nc2ncc([N+](=O)[O-])s2)cc1 | 1.6 | 12.0 | 54.2* | 12.4 | 6.2
N#Cc1c(-c2ccco2)cc(-c2ccccn2)nc1N | 4.1 | -15.3 | 73.5* | 10.0 | 1.9
Cc1ccc(CCNC(=O)C(C)n2nc(C)c3c(C)n(-c4ccccc4)nc3c2=O)cc1 (centres undefined) | -28.9 | -16.3 | 13.0 | -27.5 | -2.8
O=C(Cc1ccc(Cl)cc1)Nc1nc2ccccc2[nH]1 | -1.8 | 8.5 | 19.4 | 2.5 | 38.7*
O=C(NC1CCCC1)C1c2ccccc2OCC(=O)N1C1CC1 (centres undefined) | nt | nt | nt | 11.4 | 0.4
O=C(NCCc1ccccc1)C(=O)NCC1OCCCN1S(=O)(=O)c1cc(F)ccc1F (centres undefined) | -3.2 | -11.3 | 43.5 | -10.6 | 40.2*
COc1ccccc1-c1cc(NC=O)c2ncc(-c3cccc(C(C)=O)c3)n2c1 | nt | nt | nt | 50.3* | 15.5
Cc1ccc2c(c1)C(=NC1CCCCC1)c1cc3ccccc3nc1-2 | 17.4 | -13.8 | 74.9* | -9.5 | 0.0
Cc1c(C(=O)Nc2ccncc2)sc2nc(-c3ccc(F)cc3)cn12 | -5.5 | 76.6* | 13.0 | 3.0 | 9.7
Cc1ccccc1N(C)C(=O)C1CCCN(c2ncnc3c2nc2n3CCCCC2)C1 (centres undefined) | -25.2 | -3.1 | 14.9 | -15.5 | 3.1
COc1ccc(NC(=O)c2ccc(NC(=O)CCS(=O)(=O)c3cccs3)cc2)cc1 | -6.8 | 5.0 | 16.6 | 53.0* | 22.0
O=C(NCCc1cccs1)Nc1ccc2nc([C@@H]3O[C@H](CO)[C@@H](O)[C@H]3O)[nH]c2c1 | nt | nt | nt | -11.3 | 13.3
CCCCN1CC(COCc2ccccc2)Oc2cccc(OCCN3C(=O)[C@@H]4[C@H](C3=O)C3C=C[C@H]4C3)c2S1(=O)=O (some centres undefined) | nt | nt | nt | 69.8* | 17.9
Nc1nonc1-n1nnc(C(=O)N/N=C/c2ccccn2)c1CNc1ccccc1 | 0.5 | -21.4 | 49.6* | 11.1 | 16.2
Fc1ccc(NCc2nnc(SCc3nnc(-c4ccccc4)o3)n2Cc2ccccc2)cc1 | 72.6* | 51.5* | 51.1 | 11.6 | 10.8
COc1ccc([C@@H]2C[C@H]3[C@@H](CN2S(=O)(=O)c2ccccc2)C(=O)C[C@@H](c2ccc(C)cc2)N3S(=O)(=O)c2ccc(C)cc2)cc1 | nt | nt | nt | -13.4 | 0.3
COc1ccc(CNC(=O)C[C@@H]2C=C[C@@H](NS(=O)(=O)c3cccc(OC)c3)[C@@H](CO)O2)cc1 | nt | nt | nt | -28.0 | 1.6
O=C1c2ccccc2C(=O)N1CCc1nc2ccccc2c(=O)n1-c1ccccn1 | -11.6 | -6.6 | 62.1* | 23.0 | 21.8
Cc1cc(/C=C2/SC(=S)N(c3cccc(Cl)c3)C2=O)c(C)n1-c1cccnc1 | 53.0* | 45.6* | 71.4* | 23.8 | 17.5
O=C(NCc1ccco1)c1cc(-c2ccccc2)on1 | -7.9 | 1.7 | 5.4 | 2.6 | 9.9
Cc1ccc(NC(=O)c2cnc(N3CCN(c4ccccn4)CC3)c3ccccc23)c(Br)c1 | -2.5 | -5.2 | 19.4 | 72.4* | 9.9
CCOC(=O)c1ccc(/C=N/O)[n+](Cc2ccccc2)c1 | -2.2 | -0.2 | 59.9* | -16.2 | 5.7
Cc1cccc(C(C)C)c1NC(=O)COC(=O)CCC(=O)N(CC(C)C)c1c(N)n(CC(C)C)c(=O)[nH]c1=O | nt | nt | nt | -27.7 | 3.7
F[B-](F)(F)c1cncnc1 | nt | nt | nt | -8.3 | 1.4
O=c1c2ccccc2nc(-c2ccco2)n1CCc1ccc(O)cc1 | -20.9 | -12.3 | -4.3 | 42.7 | 14.7
Cc1ccc(S(=O)(=O)N2CCN(c3ccnc4cc(Cl)ccc34)CC2)cc1 | 53.3* | 56.4* | 31.3 | 44.9 | 1.0

Source: PubChem BioAssay
